Key:
Rat [1] = experiment: concentration in plasma after dosing; conditions: dosed: Isoeugenol, 70 mg/kg, oral, Male, F344/N
Rat [2] = experiment: concentration in plasma after dosing; conditions: dosed: Isoeugenol, 17 mg/kg, oral, Female, F344/N
Rat [3] = experiment: concentration in plasma after dosing; conditions: dosed: Isoeugenol, 17 mg/kg, oral, Female, F344/N; remark: listed apart in the source
Rat [4] = experiment: concentration in plasma after dosing; conditions: dosed: Isoeugenol, 17 mg/kg, oral, Female, F344/N; remark: listed apart in the source
Rat [5] = experiment: concentration in plasma after dosing; conditions: 2 min; dosed: Isoeugenol; 17 mg/kg; oral; Male; F344/N
Rat [6] = experiment: concentration in plasma after dosing; conditions: dosed: Isoeugenol, 70 mg/kg, oral, Male, F344/N; remark: listed apart in the source
Rat [7] = experiment: concentration in plasma after dosing; conditions: dosed: Isoeugenol, 70 mg/kg, oral, Male, F344/N; remark: listed apart in the source
Rat [8] = experiment: concentration in plasma after dosing; conditions: 10 min; dosed: Isoeugenol; 17 mg/kg; oral; Male; F344/N
Rat [9] = experiment: concentration in plasma after dosing; conditions: dosed: Isoeugenol, 17 mg/kg, oral, Female, F344/N; remark: listed apart in the source
Rat [10] = experiment: concentration in plasma after dosing; conditions: dosed: Isoeugenol, 17 mg/kg, oral, Female, F344/N; remark: listed apart in the source
Rat [11] = experiment: concentration in plasma after dosing; conditions: dosed: Isoeugenol, 17 mg/kg, oral, Female, F344/N; remark: listed apart in the source
Rat [12] = experiment: concentration in plasma after dosing; conditions: 20 min; dosed: Isoeugenol; 17 mg/kg; oral; Male; F344/N
Rat [13] = experiment: concentration in plasma after dosing; conditions: dosed: Isoeugenol, 17 mg/kg, oral, Female, F344/N; remark: listed apart in the source
Rat [14] = experiment: concentration in plasma after dosing; conditions: dosed: Tetralin, 2 mg/kg, iv, Male, Harlan Sprague Dawley
Rat [15] = experiment: concentration in plasma after dosing; conditions: 2 h; dosed: Tetralin; 2 mg/kg; iv; Male; Harlan Sprague Dawley
Rat [16] = experiment: concentration in plasma after dosing; conditions: dosed: Tetralin, 2 mg/kg, iv, Male, Harlan Sprague Dawley; remark: listed apart in the source
Rat [17] = experiment: concentration in plasma after dosing; conditions: dosed: Tetralin, 2 mg/kg, iv, Male, F344
Rat [18] = experiment: concentration in plasma after dosing; conditions: dosed: Tetralin, 20 mg/kg, iv, Female, Harlan Sprague Dawley
Rat [19] = experiment: concentration in plasma after dosing; conditions: 2 h; dosed: Tetralin; 2 mg/kg; iv; Male; F344
Rat [20] = experiment: concentration in plasma after dosing; conditions: dosed: Tetralin, 20 mg/kg, iv, Female, Harlan Sprague Dawley; remark: listed apart in the source
Rat [21] = experiment: concentration in plasma after dosing; conditions: dosed: Tetralin, 2 mg/kg, iv, Male, Harlan Sprague Dawley; remark: listed apart in the source
rat [22] = experiment: concentration in blood after dosing; conditions: dosed: styrene, 3000 ppm, dermal, duration: 4 hr, male, F344
rat [23] = experiment: concentration in blood after dosing; conditions: dosed: styrene, 3000 ppm, dermal, duration: 4 hr, male, F344; remark: listed apart in the source
human = experiment: concentration in expired air after dosing; conditions: dosed: styrene, inhalation
Method in brief: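 Sampling and analytical methods are those of each source and frequently went unreported. The concentration-versus-time and amount-versus-time points were compiled from published in vivo toxicokinetic studies and two structured collections. Most were digitised from plot screenshots with WebPlotDigitizer, with others copied from tables, in the reported units.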

C/C=C/c1ccc(O)c(OC)c1 [Isoeugenol]
Conditions	concentration in plasma [ng/mL]
Rat [1], 2 h	68.4
Rat [1], 2 min	711
Rat [2], 0.75 h	52.2
Rat [2], 3 h	16.3
Rat [3], 5 h	28.3
Rat [3], 10 min	430
Rat [4], 2 h	23.2
Rat [4], 2 min	69.1
Rat [6], 6 h	240
Rat [6], 20 min	1840
Rat [7], 4 h	339
Rat [7], 20 min	557
Rat [9], 1.5 h	33.6
Rat [9], 20 min	86.9
Rat [10], 0.5 h	243
Rat [10], 8 h	18
Rat [11], 1.5 h	26
Rat [11], 2 min	25.6
Rat [13], 8 h	31.8
Rat [13], 20 min	311

Conditions	concentration in plasma [ng/mL]
Rat [5]	35.6
Rat [8]	209
Rat [12]	105

c1ccc2c(c1)CCCC2 [Tetralin]
Conditions	concentration in plasma [µg/g]
Rat [14], 4 h	0.0072
Rat [14], 307 s	1.62
Rat [16], 0.2533 h	0.362
Rat [16], 6 h	0.00512
Rat [17], 0.505 h	0.246
Rat [17], 8 h	0.00426
Rat [18], 0.25 h	10.9
Rat [18], 6 h	0.111
Rat [20], 0.75 h	2.33
Rat [20], 12 h	0.0285
Rat [21], 0.75 h	0.0973
Rat [21], 12 h	0.00173

Conditions	concentration in plasma [µg/g]
Rat [15]	0.0179
Rat [19]	0.0337

C=Cc1ccccc1 [styrene]
concentration in blood [ng/mL]
Conditions	0.5 h	1 h	2 h	3 h	4 h
rat [22]	7760	7040	11500	7240	13000
rat [23]	2860	8010	4910	11300	10200

human, male
Conditions	concentration in expired air [ppm]
0.1527 h, 51 ppm, duration: 1 hr	0.506
0.2175 h, 376 ppm, duration: 1 hr	4
0.2306 h, 216 ppm, duration: 1 hr	2.27
0.2368 h, 51 ppm, duration: 1 hr	0.409
0.2553 h, 99 ppm, duration: 7 hr	1.24
0.3483 h, 99 ppm, duration: 7 hr	1.14
0.4469 h, 376 ppm, duration: 1 hr	3.1
0.4803 h, 51 ppm, duration: 1 hr	0.317
0.5105 h, 99 ppm, duration: 7 hr	1.08
0.7137 h, 376 ppm, duration: 1 hr	2.21
0.8189 h, 99 ppm, duration: 7 hr	0.876
0.9608 h, 216 ppm, duration: 1 hr	0.927
0.9799 h, 51 ppm, duration: 1 hr	0.0904
1.046 h, 376 ppm, duration: 1 hr	1.29
1.064 h, 99 ppm, duration: 7 hr	0.733
1.944 h, 99 ppm, duration: 7 hr	0.648
1.964 h, 216 ppm, duration: 1 hr	0.501
1.984 h, 376 ppm, duration: 1 hr	0.934
1.988 h, 51 ppm, duration: 1 hr	0.0505
2.93 h, 99 ppm, duration: 7 hr	0.521
2.954 h, 376 ppm, duration: 1 hr	0.719
2.958 h, 216 ppm, duration: 1 hr	0.345
3.928 h, 216 ppm, duration: 1 hr	0.226
3.963 h, 376 ppm, duration: 1 hr	0.827
4.085 h, 99 ppm, duration: 7 hr	0.403
4.943 h, 376 ppm, duration: 1 hr	0.594
4.946 h, 216 ppm, duration: 1 hr	0.197
4.988 h, 99 ppm, duration: 7 hr	0.355
5.975 h, 376 ppm, duration: 1 hr	0.586
5.991 h, 216 ppm, duration: 1 hr	0.112
5.998 h, 99 ppm, duration: 7 hr	0.242
7.018 h, 216 ppm, duration: 1 hr	0.0821
19 s, 51 ppm, duration: 1 hr	14.8
41 s, 216 ppm, duration: 1 hr	4.56
65 s, 51 ppm, duration: 1 hr	1.02
96 s, 376 ppm, duration: 1 hr	9.08
141 s, 216 ppm, duration: 1 hr	3.69
148 s, 51 ppm, duration: 1 hr	0.849
148 s, 99 ppm, duration: 7 hr	2.17
196 s, 376 ppm, duration: 1 hr	7.4
214 s, 51 ppm, duration: 1 hr	0.744
251 s, 99 ppm, duration: 7 hr	1.35

human, 80 ppm, duration: 6 hr
Conditions	concentration in expired air [ng/mL]
6.225 h	4.3
6.495 h	2.75
7.17 h	1.58
8.16 h	1.16
10.28 h	0.549
12.21 h	0.402
14.37 h	0.315
18.33 h	0.308
23.51 h	0.257
30.62 h	0.148
46.95 h	0.102

Source: EPA's CvTdb concentration-time database
